Results as given in ChEMBL document CHEMBL1137397, “Identification of selective, nonpeptidic nitrile inhibitors of cathepsin s using the substrate activity screening method” (J Med Chem, 2006).

What was measured:
[1] = biological target: T1, Cathepsin K (Homo sapiens, UniProt P43235); assay: Inhibition of cathepsin K
T1 sequence (P43235 whole entry): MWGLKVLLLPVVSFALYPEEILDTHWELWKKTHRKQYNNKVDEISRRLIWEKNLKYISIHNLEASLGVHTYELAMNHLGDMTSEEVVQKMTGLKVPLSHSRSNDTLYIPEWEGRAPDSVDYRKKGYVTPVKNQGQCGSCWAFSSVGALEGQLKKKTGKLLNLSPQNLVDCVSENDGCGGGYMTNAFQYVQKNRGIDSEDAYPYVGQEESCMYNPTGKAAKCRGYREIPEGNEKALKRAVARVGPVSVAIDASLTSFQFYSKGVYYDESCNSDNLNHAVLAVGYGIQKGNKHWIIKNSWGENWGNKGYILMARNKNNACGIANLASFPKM
How it was run: (§1)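 Cathepsins B (2 nM), K (10 nM) or L (0.03 nM) in pH 6.1 phosphate/NaCl/DTT/EDTA/Tween-20 buffer. Preincubated 5 min at 37 °C with five inhibitor levels (10-90% inhibition), in duplicate. Cbz-Phe-Arg-AMC added at 5 and 2.5 µM (B, K) or 0.6 and 0.3 µM (L). AMC read at ex 355/em 450 nm for 5 min. Ki by Dixon plot.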

[2] = biological target: Procathepsin L (Homo sapiens, UniProt P07711); assay: Inhibition of cathepsin L; how it was run: as §1
Chain of Procathepsin L (P07711 whole entry): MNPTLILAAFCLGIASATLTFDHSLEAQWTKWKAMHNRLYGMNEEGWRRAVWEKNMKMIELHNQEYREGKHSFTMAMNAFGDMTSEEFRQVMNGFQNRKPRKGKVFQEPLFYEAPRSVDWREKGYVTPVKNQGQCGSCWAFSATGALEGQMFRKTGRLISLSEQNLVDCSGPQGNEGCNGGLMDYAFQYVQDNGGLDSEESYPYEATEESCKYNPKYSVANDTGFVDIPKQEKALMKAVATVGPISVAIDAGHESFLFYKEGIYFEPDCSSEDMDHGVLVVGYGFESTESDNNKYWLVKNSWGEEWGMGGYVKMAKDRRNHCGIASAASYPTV

[3] = biological target: Cathepsin S (Homo sapiens, UniProt P25774); assay: Inhibition of cathepsin S
Chain of Cathepsin S (P25774 whole entry): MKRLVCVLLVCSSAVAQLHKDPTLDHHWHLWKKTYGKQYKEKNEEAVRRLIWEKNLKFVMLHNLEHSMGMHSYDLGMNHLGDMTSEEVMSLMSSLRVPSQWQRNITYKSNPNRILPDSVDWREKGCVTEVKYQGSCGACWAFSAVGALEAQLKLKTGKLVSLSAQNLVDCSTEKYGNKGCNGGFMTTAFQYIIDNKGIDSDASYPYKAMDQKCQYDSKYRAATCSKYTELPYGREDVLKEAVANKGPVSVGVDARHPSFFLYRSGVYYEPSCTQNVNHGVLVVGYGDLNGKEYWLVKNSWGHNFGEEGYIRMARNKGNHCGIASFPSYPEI
How it was run: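 Cathepsin S at 0.6 nM in pH 6.1 100 mM sodium phosphate with 100 mM NaCl, 1 mM DTT, 1 mM EDTA and 0.001% Tween-20. Enzyme preincubated 5 min at 37 °C with five inhibitor concentrations (10-90% inhibition), in duplicate. Cbz-Leu-Arg-AMC added at 5 and 2.5 µM, then AMC read (ex 355/em 450 nm) over 5 min. Ki by Dixon method.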

[4] = biological target: Cathepsin B (Homo sapiens, UniProt P07858); assay: Inhibition of cathepsin B; how it was run: as §1

Row | SMILES | IC50 [1] [µM] | Ki [1] [µM] | IC50 [2] [µM] | Ki [2] [µM] | Ki [3] [µM] | IC50 [4] [µM] | Ki [4] [µM]
1 | CCCC[C@@H](C#N)n1cc([C@@](C)(NC(=O)c2ccsc2)C2CCC(C)CC2)nn1 (stereo not given in full) | > 15 | > 15 | > 15 | > 15 | 0.015 |  | 
2 | CCCC[C@@H](C#N)n1cc([C@@](C)(NC(=O)c2ccsc2)C(C)C)nn1 |  | 0.43 | > 10 | > 10 | 0.42 | > 10 | > 10
3 | CCCC[C@@H](C#N)n1cc([C@@](C)(NC(=O)c2ccccc2)C2CCCCC2)nn1 | > 10 | > 10 | > 10 | > 10 | 0.2 | > 10 | > 10
4 | CCCC[C@@H](C#N)n1cc([C@@](C)(NC(=O)c2ccccc2)C(C)C)nn1 |  | 0.88 | > 10 | > 10 | 1.2 | > 10 | > 10
5 | CCCC[C@@H](C#N)n1cc([C@@](C)(NC(=O)c2ccsc2)C2CCCCC2)nn1 |  | 1.7 | > 10 | > 10 | 0.018 | > 10 | > 10
